Test results as given in ChEMBL document CHEMBL3822431, “Hydroxychalcone inhibitors of Streptococcus mutans glucosyl transferases and biofilms as potential anticaries agents” (Bioorg Med Chem Lett, 2016).
The source made the active and inactive calls. The calls are words filed in the database; no cut-off is given here.

What was measured:
[1] = target: T1, Glucosyltransferase-I (Streptococcus mutans serotype c (strain ATCC 700610 / UA159)) (UniProt P08987); test: Inhibition of Wild-type Streptococcus mutans UA159 glucosyltransferase B at 50 uM by zymography
T1 sequence (whole entry): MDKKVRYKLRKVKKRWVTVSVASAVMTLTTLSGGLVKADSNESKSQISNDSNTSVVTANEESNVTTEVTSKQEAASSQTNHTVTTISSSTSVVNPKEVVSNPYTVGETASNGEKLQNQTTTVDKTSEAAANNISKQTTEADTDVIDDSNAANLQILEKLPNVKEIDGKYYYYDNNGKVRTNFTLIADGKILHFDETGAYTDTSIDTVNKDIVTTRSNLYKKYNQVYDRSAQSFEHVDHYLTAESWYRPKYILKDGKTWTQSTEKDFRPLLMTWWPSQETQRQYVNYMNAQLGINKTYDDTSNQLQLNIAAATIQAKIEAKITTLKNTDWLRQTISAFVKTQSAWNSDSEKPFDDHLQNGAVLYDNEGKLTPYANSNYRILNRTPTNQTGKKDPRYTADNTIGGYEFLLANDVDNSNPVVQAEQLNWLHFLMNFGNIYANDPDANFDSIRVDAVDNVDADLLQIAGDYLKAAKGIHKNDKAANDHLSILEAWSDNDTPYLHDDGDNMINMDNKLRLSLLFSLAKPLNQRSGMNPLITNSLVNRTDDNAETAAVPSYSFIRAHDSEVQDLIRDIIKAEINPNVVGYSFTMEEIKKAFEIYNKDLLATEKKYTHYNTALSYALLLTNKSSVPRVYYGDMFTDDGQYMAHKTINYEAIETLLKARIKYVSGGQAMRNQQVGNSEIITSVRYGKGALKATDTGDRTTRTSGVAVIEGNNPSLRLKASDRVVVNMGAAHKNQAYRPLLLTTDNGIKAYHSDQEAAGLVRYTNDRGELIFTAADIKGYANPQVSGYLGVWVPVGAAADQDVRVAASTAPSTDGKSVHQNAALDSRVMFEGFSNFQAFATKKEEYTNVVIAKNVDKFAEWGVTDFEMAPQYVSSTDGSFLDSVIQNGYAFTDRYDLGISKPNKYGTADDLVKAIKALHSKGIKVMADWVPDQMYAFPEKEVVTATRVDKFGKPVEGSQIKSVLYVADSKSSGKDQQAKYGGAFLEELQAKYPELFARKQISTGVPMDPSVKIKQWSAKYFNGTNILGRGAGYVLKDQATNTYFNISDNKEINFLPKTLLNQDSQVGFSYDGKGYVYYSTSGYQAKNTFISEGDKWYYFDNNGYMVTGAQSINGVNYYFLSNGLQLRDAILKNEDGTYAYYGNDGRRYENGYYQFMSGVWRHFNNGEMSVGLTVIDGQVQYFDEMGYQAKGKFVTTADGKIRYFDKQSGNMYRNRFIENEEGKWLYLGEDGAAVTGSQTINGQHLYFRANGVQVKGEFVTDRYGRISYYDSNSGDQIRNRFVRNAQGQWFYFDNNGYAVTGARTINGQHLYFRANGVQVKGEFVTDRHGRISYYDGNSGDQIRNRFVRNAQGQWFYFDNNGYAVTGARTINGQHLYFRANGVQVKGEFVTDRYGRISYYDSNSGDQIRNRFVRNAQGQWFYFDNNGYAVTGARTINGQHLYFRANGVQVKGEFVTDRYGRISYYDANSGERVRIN
Procedure, shortened: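 Compound (50 µM) added to overnight S. mutans UA159 wild-type cultures; Gtfs concentrated from supernatants, run on duplicate SDS-PAGE; second gel used for zymogram, glucan band intensity taken as Gtf activity.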

Streptococcus mutans = test: Inhibition of Gfp tagged Streptococcus mutans UA159 colony formation in guts of sucrose-dependent Drosophila colonization model at 50 uM measured 7 days post infection by fluorescent microscopy; type: functional, organism-based
Procedure, shortened: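 Drosophila fed Gfp-tagged S. mutans with compound at 50 µM; DMSO as negative control, ΔgtfB mutant as biofilm-defective comparator; gut fluorescence examined by fluorescent microscopy 7 days after infection.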

[2] = target: T1, Glucosyltransferase-I (Streptococcus mutans serotype c (strain ATCC 700610 / UA159)); test: Inhibition of Wild-type Streptococcus mutans UA159 glucosyltransferase B by zymography
Procedure, shortened: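 S. mutans UA159 wild type co-incubated with compound at different concentrations; Gtfs concentrated from supernatants, separated by SDS-PAGE and assayed by zymography, glucan band intensity reflecting enzyme activity.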

| SMILES | inhibition [1] | inhibition [2] | inhibition (Streptococcus mutans) |
| --- | --- | --- | --- |
| O=C(/C=C/c1ccc(O)cc1O)c1ccc(O)cc1 | Active | – | – |
| O=C(/C=C\c1ccc(O)cc1O)c1cccc(O)c1 | Active | Dose-dependent effect | Active |

More lines, main results first:

| inhibition [1] | inhibition [2] | SMILES | inhibition (Streptococcus mutans) |
| --- | --- | --- | --- |
| Active | – | O=C(/C=C/c1cc(O)c(O)cc1O)c1ccccc1O (stereo in doubt; 18c) | – |
| Active | – | O=C(/C=C/c1ccc(O)cc1O)c1cccc(O)c1 (stereo in doubt; 9a) | Active |
| Active | – | O=C(/C=C\c1ccc(O)cc1O)c1ccc(O)cc1 | – |
